Activity calls are given as the source filed them. Where only a bound is given, the exact number is not on record here.

The text below walks through data of ChEMBL document CHEMBL5712914, “Selective Janus Kinase 1 Inhibition Is a Promising Therapeutic Approach for Lupus Erythematosus Skin Lesions” (Front Immunol, 2020).

Data set [1] has as its target T1, Tyrosine-protein kinase JAK3 (Homo sapiens, UniProt P52333).
T1 sequence (P52333 whole entry): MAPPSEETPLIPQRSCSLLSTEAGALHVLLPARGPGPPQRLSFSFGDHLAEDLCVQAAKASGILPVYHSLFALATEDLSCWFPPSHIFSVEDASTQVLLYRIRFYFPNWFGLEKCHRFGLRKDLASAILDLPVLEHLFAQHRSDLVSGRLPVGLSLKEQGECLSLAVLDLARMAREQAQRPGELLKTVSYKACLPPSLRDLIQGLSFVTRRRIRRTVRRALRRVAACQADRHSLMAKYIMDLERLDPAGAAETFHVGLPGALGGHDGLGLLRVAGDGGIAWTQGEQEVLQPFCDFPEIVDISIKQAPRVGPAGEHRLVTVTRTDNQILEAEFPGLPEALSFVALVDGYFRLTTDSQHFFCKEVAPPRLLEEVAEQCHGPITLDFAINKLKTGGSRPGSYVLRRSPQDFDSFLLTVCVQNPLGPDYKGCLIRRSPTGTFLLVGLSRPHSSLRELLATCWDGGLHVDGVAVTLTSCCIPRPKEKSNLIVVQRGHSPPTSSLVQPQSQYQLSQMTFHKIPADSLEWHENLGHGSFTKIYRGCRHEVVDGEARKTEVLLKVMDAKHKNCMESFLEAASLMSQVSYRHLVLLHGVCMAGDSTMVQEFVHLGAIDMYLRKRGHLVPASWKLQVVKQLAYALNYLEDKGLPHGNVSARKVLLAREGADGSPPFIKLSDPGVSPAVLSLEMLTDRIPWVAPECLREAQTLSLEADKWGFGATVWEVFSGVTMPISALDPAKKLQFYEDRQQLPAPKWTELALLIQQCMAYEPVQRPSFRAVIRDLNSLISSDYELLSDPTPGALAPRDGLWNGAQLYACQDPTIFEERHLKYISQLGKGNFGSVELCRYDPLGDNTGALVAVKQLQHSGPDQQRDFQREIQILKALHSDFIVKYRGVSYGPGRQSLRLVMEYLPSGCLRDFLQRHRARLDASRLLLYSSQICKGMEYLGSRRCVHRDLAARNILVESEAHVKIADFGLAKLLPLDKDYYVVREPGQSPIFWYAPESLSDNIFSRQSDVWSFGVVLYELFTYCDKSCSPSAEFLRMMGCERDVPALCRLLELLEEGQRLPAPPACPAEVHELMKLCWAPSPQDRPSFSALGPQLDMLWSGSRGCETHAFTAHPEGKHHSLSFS
As to the kind of experiment: Inhibition of JAK3 in endogenous nucleic acid-stimulated human HaCaT cells assessed as reduction in CXCL10 expression at 100 nM measured after 24 hrs by ELISA. For orientation: In an ELISA, binding on a coated surface is turned into a signal by an enzyme label.

Data set [2] concerns Mus musculus. As to the kind of experiment: Improvement in CLE-like skin lesions in 450 mJ/cm2 UV-irradiated lupus-prone TREX1-/- mouse model assessed as reduction in CCL7 gene expression in lesional skin at 1 % administered topically for 7 days relative to control. Particulars: time 7.0 day. The data set is classed as functional, organism-based. The gist of the method: (§1)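 Lesional skin from TREX1–/– mice given the topical JAK1 inhibitor or placebo underwent gene expression analysis for IFN-associated genes. Differential expression was defined as a change greater than twofold with p < 0.05 by Welch's t-test against placebo.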

Data set [3] deals with Mus musculus. Description: Improvement in CLE-like skin lesions in 450 mJ/cm2 UV-irradiated lupus-prone TREX1-/- mouse model assessed as reduction in erythema at 1 % administered topically for 7 days measured on day 4 and 7 post-dose. Particulars: time 7.0 day. Type of data set: functional, organism-based. In a few lines:
(§2)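 Topical treatment or placebo was given for 7 days, with n = 4 mice per group. Lesions were photographed daily and mice weighed every 2 days. Erythema, induration, scaling and lesion size were scored with the mouse-adapted revised CLASI (Mouse RCLASI) and reported as mean ± SEM.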

For data set [4], the target named is Tyrosine-protein kinase JAK1 (Homo sapiens) (UniProt P23458). As to the kind of experiment: Inhibition of JAK1 in endogenous nucleic acid-stimulated NHEK cells assessed as decrease in CXCL10 gene expression at 1 uM relative to control. The data set is classed as cell-based. In a few lines:
(§3)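 NHEK primary keratinocytes were stimulated with endogenous nucleic acids (eNA) and then treated with inhibitor at 1 μM final, 4 samples per condition. Gene expression was compared with untreated eNA-stimulated cells. Downregulation was defined as greater than twofold with p < 0.05 by Welch's t-test.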
Target sequence in this assay (P23458 whole entry): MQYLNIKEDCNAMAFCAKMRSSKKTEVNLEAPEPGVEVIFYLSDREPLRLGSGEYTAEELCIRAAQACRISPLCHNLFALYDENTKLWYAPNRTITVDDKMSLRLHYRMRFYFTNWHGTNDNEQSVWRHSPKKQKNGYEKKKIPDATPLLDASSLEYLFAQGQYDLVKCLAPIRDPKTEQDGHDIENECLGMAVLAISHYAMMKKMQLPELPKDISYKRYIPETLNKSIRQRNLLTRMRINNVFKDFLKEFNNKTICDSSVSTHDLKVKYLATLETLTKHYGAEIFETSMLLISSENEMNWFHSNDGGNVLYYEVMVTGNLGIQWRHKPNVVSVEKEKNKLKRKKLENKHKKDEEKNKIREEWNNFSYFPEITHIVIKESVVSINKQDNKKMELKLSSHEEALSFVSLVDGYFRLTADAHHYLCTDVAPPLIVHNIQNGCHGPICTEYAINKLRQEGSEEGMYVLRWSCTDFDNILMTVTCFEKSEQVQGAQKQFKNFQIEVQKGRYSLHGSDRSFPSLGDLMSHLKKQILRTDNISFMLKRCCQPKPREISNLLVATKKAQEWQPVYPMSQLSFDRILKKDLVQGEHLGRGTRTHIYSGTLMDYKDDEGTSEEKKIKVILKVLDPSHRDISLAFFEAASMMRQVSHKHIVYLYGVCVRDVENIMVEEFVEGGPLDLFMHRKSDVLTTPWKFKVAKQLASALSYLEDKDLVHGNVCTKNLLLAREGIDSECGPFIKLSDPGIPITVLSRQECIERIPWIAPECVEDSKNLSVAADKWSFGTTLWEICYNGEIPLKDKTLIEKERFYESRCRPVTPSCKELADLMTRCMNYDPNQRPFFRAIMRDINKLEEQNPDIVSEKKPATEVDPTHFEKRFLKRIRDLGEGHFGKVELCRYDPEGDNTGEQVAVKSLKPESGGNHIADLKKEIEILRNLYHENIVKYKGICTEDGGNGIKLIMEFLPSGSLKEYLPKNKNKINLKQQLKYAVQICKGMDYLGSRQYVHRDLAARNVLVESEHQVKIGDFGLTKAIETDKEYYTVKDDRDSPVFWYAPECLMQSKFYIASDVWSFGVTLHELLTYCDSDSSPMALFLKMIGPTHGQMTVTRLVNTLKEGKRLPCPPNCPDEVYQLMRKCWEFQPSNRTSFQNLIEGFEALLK

In data set [5] the test system is Mus musculus. As to the kind of experiment: Improvement in CLE-like skin lesions in 450 mJ/cm2 UV-irradiated lupus-prone TREX1-/- mouse model assessed as reduction in IRF7 gene expression in lesional skin at 1 % administered topically for 7 days relative to control. Type of data set: functional, organism-based. As to conditions: time 7.0 day. The gist of the method: as §1

Data set [6] addresses Tyrosine-protein kinase JAK1 (Homo sapiens) (UniProt P23458). Description: Inhibition of JAK1 in endogenous nucleic acid-stimulated NHEK cells assessed as decrease in Caspase 10 gene expression at 1 uM relative to control. The data set is classed as cell-based. The gist of the method: as §3
Target sequence in this assay (P23458 whole entry): as above
In data set [7] the test system is Mus musculus. As to the kind of experiment: Improvement in CLE-like skin lesions in 450 mJ/cm2 UV-irradiated lupus-prone TREX1-/- mouse model assessed as reduction in CCL5 gene expression in lesional skin at 1 % administered topically for 7 days relative to control. Type of data set: functional, organism-based. As to conditions: time 7.0 day. The gist of the method: as §1

The target in data set [8] is Tyrosine-protein kinase JAK1 (Homo sapiens) (UniProt P23458). Description: Inhibition of JAK1 in endogenous nucleic acid-stimulated NHEK cells assessed as decrease in AIM2 gene expression at 1 uM relative to control. Type of data set: cell-based. The gist of the method:
as §3
Target sequence in this assay (P23458 whole entry): as above

In data set [9] the test system is Mus musculus. As to the kind of experiment: Improvement in CLE-like skin lesions in 450 mJ/cm2 UV-irradiated lupus-prone TREX1-/- mouse model assessed as reduction in CXCL9 gene expression in lesional skin at 1 % administered topically for 7 days relative to control. Type of data set: functional, organism-based. Particulars: time 7.0 day. The gist of the method: as §1

Data set [10] has as its target Tyrosine-protein kinase JAK1 (Homo sapiens) (UniProt P23458). As to the kind of experiment: Inhibition of JAK1 in endogenous nucleic acid-stimulated NHEK cells assessed as decrease in TREX1 gene expression at 1 uM relative to control. The data set is classed as cell-based. In a few lines: as §3
Target sequence in this assay (P23458 whole entry): as above
For data set [11], the system named is Mus musculus. Description: Improvement in CLE-like skin lesions in 450 mJ/cm2 UV-irradiated lupus-prone TREX1-/- mouse model assessed as reduction in scaling at 1 % administered topically for 7 days measured on day 4 and 7 post-dose. Type of data set: functional, organism-based. Particulars: time 7.0 day. The gist of the method: as §2
Data set [12] has as its system Mus musculus. As to the kind of experiment: Improvement in CLE-like skin lesions in 450 mJ/cm2 UV-irradiated lupus-prone TREX1-/- mouse model assessed as improvement in epidermal thickness at 1 % administered topically for 7 days by H and E staining based histological analysis. Particulars: time 7.0 day. The data set is classed as functional, organism-based.
In data set [13] the test system is Mus musculus. As to the kind of experiment: Improvement in CLE-like skin lesions in 450 mJ/cm2 UV-irradiated lupus-prone TREX1-/- mouse model assessed as reduction in IRF1 gene expression in lesional skin at 1 % administered topically for 7 days relative to control. Type of data set: functional, organism-based. As to conditions: time 7.0 day. The gist of the method:
as §1

The test system of data set [14] is Mus musculus. Description: Improvement in CLE-like skin lesions in 450 mJ/cm2 UV-irradiated lupus-prone TREX1-/- mouse model assessed as reduction in IFITM3 gene expression in lesional skin at 1 % administered topically for 7 days relative to control. As to conditions: time 7.0 day. The data set is classed as functional, organism-based. The gist of the method: as §1

In data set [15] the test system is Mus musculus. As to the kind of experiment: Improvement in CLE-like skin lesions in 450 mJ/cm2 UV-irradiated lupus-prone TREX1-/- mouse model assessed as improvement in infiltrating dermal immune cells at 1 % administered topically for 7 days by H and E staining based histological analysis. The data set is classed as functional, organism-based. Particulars: time 7.0 day. In a few lines: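 Lesional skin from the topically treated or placebo-treated groups was processed for H&E and anti-CD45 immunohistology and viewed at ×400. Dermal infiltrate was graded as a CD45 inflammation score. Values are mean ± SEM and were compared by Mann-Whitney U test.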

The subject of data set [16] is Mus musculus. Description: Improvement in CLE-like skin lesions in 450 mJ/cm2 UV-irradiated lupus-prone TREX1-/- mouse model assessed as reduction in CCL2 gene expression in lesional skin at 1 % administered topically for 7 days relative to control. The data set is classed as functional, organism-based. Particulars: time 7.0 day. In a few lines:
as §1

Data set [17] has as its target Tyrosine-protein kinase JAK1 (Homo sapiens) (UniProt P23458). As to the kind of experiment: Inhibition of JAK1 in endogenous nucleic acid-stimulated NHEK cells assessed as decrease in TRAIL gene expression at 1 uM relative to control. The data set is classed as cell-based. The gist of the method: as §3
Target sequence in this assay (P23458 whole entry): as above
Data set [18] has the same target. Description: Inhibition of JAK1 in endogenous nucleic acid-stimulated NHEK cells assessed as decrease in BlyS gene expression at 1 uM relative to control. Type of data set: cell-based. The gist of the method:
as §3
Target sequence in this assay (P23458 whole entry): as above

Data set [19] deals with Mus musculus. Description: Improvement in CLE-like skin lesions in 450 mJ/cm2 UV-irradiated lupus-prone TREX1-/- mouse model assessed as reduction in lession size at 1 % administered topically for 7 days measured on day 4 and 7 post-dose. The data set is classed as functional, organism-based. Particulars: time 7.0 day. The gist of the method:
as §2

Data set [20] concerns Mus musculus. As to the kind of experiment: Improvement in CLE-like skin lesions in 450 mJ/cm2 UV-irradiated lupus-prone TREX1-/- mouse model assessed as reduction in CXCL10 gene expression in lesional skin at 1 % administered topically for 7 days relative to control. Type of data set: functional, organism-based. Particulars: time 7.0 day. The gist of the method:
as §1

The target of data set [21] is Tyrosine-protein kinase JAK1 (Homo sapiens) (UniProt P23458). As to the kind of experiment: Inhibition of JAK1 in endogenous nucleic acid-stimulated human HaCaT cells assessed as reduction in CXCL10 expression at 1 uM measured after 24 hrs by ELISA.
Target sequence in this assay (P23458 whole entry, looked up): as the sequence (P23458 whole entry) above
Data set [22] deals with Mus musculus. Description: Improvement in CLE-like skin lesions in 450 mJ/cm2 UV-irradiated lupus-prone TREX1-/- mouse model assessed as reduction in IRF9 gene expression in lesional skin at 1 % administered topically for 7 days relative to control. As to conditions: time 7.0 day. Type of data set: functional, organism-based. The gist of the method: as §1
In data set [23] the target is Tyrosine-protein kinase JAK1 (Homo sapiens) (UniProt P23458). As to the kind of experiment: Inhibition of JAK1 in endogenous nucleic acid-stimulated NHEK cells assessed as decrease in CXCL11 gene expression at 1 uM relative to control. Type of data set: cell-based. In a few lines:
as §3

Data set [24] concerns Mus musculus. As to the kind of experiment: Improvement in CLE-like skin lesions in 450 mJ/cm2 UV-irradiated lupus-prone TREX1-/- mouse model assessed as reduction in IFIT1 gene expression in lesional skin at 1 % administered topically for 7 days relative to control. Particulars: time 7.0 day. Type of data set: functional, organism-based. In a few lines: as §1
Data set [25] relates to Mus musculus. Description: Improvement in CLE-like skin lesions in 450 mJ/cm2 UV-irradiated lupus-prone TREX1-/- mouse model assessed as reduction in induration at 1 % administered topically for 7 days measured on day 4 and 7 post-dose. Type of data set: functional, organism-based. Particulars: time 7.0 day. The gist of the method:
as §2

For data set [26], the system named is Mus musculus. Description: Improvement in CLE-like skin lesions in 450 mJ/cm2 UV-irradiated lupus-prone TREX1-/- mouse model assessed as reduction in CCL9 gene expression in lesional skin at 1 % administered topically for 7 days relative to control. Particulars: time 7.0 day. Type of data set: functional, organism-based. The gist of the method: as §1

Take `CN(C)C(=O)/C(C#N)=C/c1ccc(-c2nc3cnc4[nH]ccc4c3n2C2CCCCC2)o1`: in data set [1], the “inhibition (INH)” value is listed as “Not Active”.
As for `N#CCC1(n2cc(-c3ncnc4[nH]ccc34)cn2)CN(C2CCN(C(=O)c3ccnc(C(F)(F)F)c3F)CC2)C1` [ITACITINIB], the result in the data set on Mus musculus [2], in the data set on Mus musculus [3], in the data set on Mus musculus [5], with Mus musculus [7], with Mus musculus [9] and in the data set with Mus musculus [11] was Active. The result in the data set with Mus musculus [12], with Mus musculus [13], in the data set with Mus musculus [14], in the data set on Mus musculus [15], with Mus musculus [16] and in the data set with Mus musculus [19] was Active. Further, the result in the data set on Mus musculus [20], with Mus musculus [22], with Mus musculus [24], in the data set with Mus musculus [25] and in the data set on Mus musculus [26] was Active. Also, the fold change (FC) in data set [4], in data set [6], in [8], in data set [10], in [17] and in data set [18] was greater than 2 throughout. In addition, the fold change (FC) in data set [23] was greater than 2. In addition, the “inhibition (INH)” value in [21] is reported as “Active”.
